Experimental data of several laboratories.
Protocols differ between the studies behind these lines.
Target: Serine/threonine-protein kinase PAK 4 (PAK4, Homo sapiens, UniProt O96013)

Nc1ncc2c(n1)-c1c([nH]c3ccc(C#CC4CC4)cc13)CCCC2  remaining binding (binding, competition with immobilised ligand; 1 µM): 76%
O=C(NCC1CCOCC1)c1n[nH]cc1NC(=O)c1c(F)cccc1F  remaining binding (binding, competition with immobilised ligand; 1 µM): 99%
CN(c1nccc(-c2cnn3ncccc23)n1)C1CC1  remaining binding (binding; 1 µM): 100%
C[C@@H]1CN(c2ccc3ncc(-c4ccc5[nH]nc(C6CC6)c5c4)n3n2)C[C@H](C)O1  remaining binding (binding, competition with immobilised ligand; 0.5 µM): 83%
C[C@@H](c1ccc(-n2cnc3c(N)ncnc32)cc1)N1CCc2nn(C)c(Cc3ccccc3)c2C1=O  remaining binding (binding, competition with immobilised ligand; 0.1 µM): 100%
Cc1nc(N2CC[C@@H](O)C2)ncc1-c1cc(C(F)(F)F)cc2[nH]ncc12  remaining binding (cell-free assay, competition with immobilised ligand; 1 µM): 100%
O=C(NCCCN1CCOCC1)c1ccc(Nc2nccc(-c3cc4ccccc4s3)n2)cc1  remaining binding (binding, competition with immobilised ligand; 1 µM): 91%
CCC(=N\O)/C(C)=C/c1ccc(F)cc1  remaining binding (cell-free assay, competition with immobilised ligand; 1 µM): 100%
CN(C)c1nccc(-c2cnn3ncccc23)n1  remaining binding (binding; 1 µM): 100%
COc1ncc2cc3ccccc3nc2c1C#N  remaining binding (cell-free assay, competition with immobilised ligand; 5 µM): 97%
O=C(NCc1ncc(C(F)(F)F)cc1Cl)c1ccc2c(c1)C1(CCS(=O)(=O)CC1)[C@H](C1CC1)N2S(=O)(=O)c1ccc(F)cc1  remaining binding (cell-free assay, competition with immobilised ligand; 1 µM): 100%
O=C(c1ccc(Nc2ncc(Cl)c(-c3ccc(Cl)s3)n2)cc1)N1CCC(N2CCCC2)CC1  remaining binding (binding, competition with immobilised ligand; 1 µM): 53%
Cc1nc(C2CCN(C(=O)c3ccc(OC(F)(F)F)cc3N)CC2)c2ncc(N3CCN(C)CC3)cc2n1  remaining binding (cell-free assay, competition with immobilised ligand; 1 µM): 100%
O=C(c1ccc(Nc2nccc(-c3cc4ccccc4s3)n2)cc1)N1CCC(N2CCCC2)CC1  remaining binding (binding, competition with immobilised ligand; 1 µM): 81%
COc1ccnn2ncc(-c3ccnc(N(C)C)n3)c12  remaining binding (binding; 1 µM): 85%
COc1cnc(Nc2cccc(S(N)(=O)=O)c2)nc1N1CCN(c2ccccc2)C(=O)C1  remaining binding (binding, competition with immobilised ligand; 1 µM): 100%
CCC(=O)N[C@@H]1CC[C@H](C(=O)N(C)c2ccc(-c3nc4ccccc4o3)cc2)C1  remaining binding (cell-free assay, competition with immobilised ligand; 1 µM): 100%
Cc1cnn2ncc(-c3ccnc(N(C)C)n3)c2c1  remaining binding (binding; 1 µM): 100%
CS(=O)(=O)c1cc(C2(NC(=O)c3cncc4c3cnn4-c3ccc(F)cc3)CC2)ccn1  remaining binding (cell-free assay, competition with immobilised ligand; 1 µM): 100%
N[C@@H]1CCN(c2nccc(-c3cnn4ncccc34)n2)C1  remaining binding (binding; 1 µM): 100%
O=C(N1CCS(=O)(=O)CC1)N1C[C@H](c2ccc(OC(F)(F)F)cc2)C[C@H](c2nc(C3CC3)no2)C1  remaining binding (cell-free assay, competition with immobilised ligand; 1 µM): 100%
CN(C)c1ncc(F)c(-c2cnn3ncccc23)n1  remaining binding (binding; 1 µM): 80%
C[C@@H](c1cccc(C#N)c1)n1cc(Cl)cc(C(N)=O)c1=N  remaining binding (cell-free assay, competition with immobilised ligand; 1 µM): 100%
C[C@@H]1CCN(c2nccc(-c3cnn4ncccc34)n2)C1  remaining binding (binding; 1 µM): 100%
N#Cc1ccccc1CSc1nnc2c(n1)[nH]c1ccccc12  remaining binding (binding, competition with immobilised ligand; 10 µM): 87%
